The source made the active and inactive calls. The calls are words filed in the database; no cut-off is given here.
Key:
Assay type in all cases: cell-based
[1] = target: Nuclear receptor subfamily 4 group A member 2 (Homo sapiens) (UniProt P43354); assay: Modulation of full length human Nurr1 expressed in SKNBE(2) cells co-transfected with luciferase reporter plasmid harboring NurRE response element assessed as decrease in luciferase activity at 12.5 to 50 uM incubated for 18 hrs by luciferase reporter gene assay; settings: SKNBE2, filed as modulator, dose 12.5-50 µM
Sequence of Nuclear receptor subfamily 4 group A member 2 (Homo sapiens) (P43354 whole entry, the tested form may be a part): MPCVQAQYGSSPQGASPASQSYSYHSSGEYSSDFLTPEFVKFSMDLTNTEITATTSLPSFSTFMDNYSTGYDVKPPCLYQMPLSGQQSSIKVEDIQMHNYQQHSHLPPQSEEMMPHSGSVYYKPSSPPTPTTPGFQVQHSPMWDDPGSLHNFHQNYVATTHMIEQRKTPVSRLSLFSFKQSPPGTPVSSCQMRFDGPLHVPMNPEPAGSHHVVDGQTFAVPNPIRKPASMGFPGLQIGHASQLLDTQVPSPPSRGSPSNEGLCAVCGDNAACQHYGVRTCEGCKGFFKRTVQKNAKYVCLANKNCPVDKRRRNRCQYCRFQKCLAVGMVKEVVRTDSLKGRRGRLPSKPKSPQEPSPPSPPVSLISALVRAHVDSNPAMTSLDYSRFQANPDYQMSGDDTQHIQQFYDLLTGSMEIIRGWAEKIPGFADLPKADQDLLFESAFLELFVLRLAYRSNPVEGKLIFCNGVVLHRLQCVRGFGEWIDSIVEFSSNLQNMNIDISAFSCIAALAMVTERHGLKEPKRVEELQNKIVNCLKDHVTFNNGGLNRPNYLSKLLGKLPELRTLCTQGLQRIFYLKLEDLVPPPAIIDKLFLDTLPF

HEK-293T = assay: Cytotoxicity in human HEK293T cells assessed as reduction in cell viability at 12.5 to 50 uM incubated for 18 hrs by Cell Titer-Glo assay; settings: dose 12.5-50 µM
Procedure, shortened: (§1)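 Cells seeded at 1.5 million per 10-cm dish. Next day they were replated at 10,000 cells/well and rested 4 h. Ligand or vehicle (water, ethanol or DMSO, by ligand) was added in dose-response format in quadruplicate. After 18 h, viability was read by CellTiter-Glo luminescence. Data are mean ± s.e.m., generally representative of 2 independent experiments. One-way ANOVA versus vehicle.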

[2] = target: Nuclear receptor subfamily 4 group A member 2 (Homo sapiens) (UniProt P43354); assay: Modulation of full length human Nurr1 expressed in SKNBE(2) cells co-transfected with RXRalpha and luciferase reporter plasmid harboring NBRE response element assessed as increase in luciferase activity at 12.5 to 50 uM incubated for 18 hrs by luciferase reporter gene assay; settings: SKNBE2, filed as modulator, dose 12.5-50 µM
Procedure, shortened: (§2)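 SK-N-BE(2)-C cells were kept in 1:1 EMEM/F12 with 10% FBS at 37°C and 5% CO2. They were cotransfected with full-length Nurr1 (1 μg), full-length RXRα (1 μg) and 3xNBRE- or 3xNurRE-luc reporter (6 μg) for 18 h, replated at 10,000 cells/well for 4 h, and then treated with ligand or vehicle in quadruplicate for 18 h. The readout was luciferase luminescence as fold over vehicle, reported as mean ± s.e.m. (n=4) from 2 independent experiments, one-way ANOVA.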

HEK293T = assay: Modulation of Gal4-fused VP16 expressed in HEK293T cells co-transfected with UAS repoter gene assessed as decrease in luciferase activity at 12.5 to 50 uM incubated for 18 hrs by luciferase reporter gene assay; settings: Human alphaherpesvirus 2, filed as modulator, dose 12.5-50 µM
Procedure, shortened: (§3)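 Cells in 10-cm dishes were transfected with Gal4-VP16 expression plasmid (2 μg) plus 5xUAS-luciferase reporter (2 μg) for 18 h. They were replated at 10,000 cells/well for 4 h, then given ligand or vehicle (water, ethanol or DMSO) in quadruplicate for 18 h. Luciferase was read with Britelite Plus. Fold change is versus vehicle-treated cells, with one-way ANOVA versus vehicle.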

[3] = target: Nuclear receptor subfamily 4 group A member 2 (Homo sapiens) (UniProt P43354); assay: Modulation of full length human Nurr1 expressed in HEK293T cells co-transfected with luciferase reporter plasmid harboring NBRE response element assessed as decrease in luciferase activity at 12.5 to 50 uM incubated for 18 hrs by luciferase reporter gene assay; settings: filed as modulator, dose 12.5-50 µM
Procedure, shortened: (§4)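 Full-length Nurr1 plasmid, alone (2 μg) or 1 μg plus full-length RXRα (1 μg), cotransfected with 3xNBRE- or 3xNurRE-luciferase reporter (6 μg) using Lipofectamine 2000, 18 h. Cells replated at 10,000/well for 4 h. Four ligand concentrations, or vehicle (water, ethanol or DMSO), added in quadruplicate for 18 h. Luciferase read. Fold change vs vehicle, mean ± s.e.m., one-way ANOVA vs vehicle.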

[4] = target: Nuclear receptor subfamily 4 group A member 2 (Homo sapiens) (UniProt P43354); assay: Modulation of full length human Nurr1 expressed in PC12 cells co-transfected with RXRalpha and luciferase reporter plasmid harboring NurRE response element at 12.5 to 50 uM incubated for 18 hrs by luciferase reporter gene assay; settings: PC-12, dose 12.5-50 µM
Procedure, shortened: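 PC12 cells were grown at 37°C and 5% CO2 in […] medium with 15% horse serum and 2.5% FBS. They were transfected with full-length Nurr1 (1 μg) plus full-length RXRα (1 μg) and 3xNBRE- or 3xNurRE-luciferase reporter (6 μg) for 18 h, then replated at 10,000 cells/well for 4 h. Ligand or vehicle (water, ethanol or DMSO) was added in quadruplicate for 18 h. Luminescence was read as fold change over vehicle. Results are mean ± s.e.m., n=4, from 2 independent experiments, analysed by one-way ANOVA against vehicle.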

[5] = target: Nuclear receptor subfamily 4 group A member 2 (Homo sapiens) (UniProt P43354); assay: Modulation of full length human Nurr1 expressed in PC12 cells co-transfected with luciferase reporter plasmid harboring NBRE response element at 12.5 to 50 uM incubated for 18 hrs by luciferase reporter gene assay; settings: PC-12, dose 12.5-50 µM
Procedure, shortened: (§5)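 Here PC12 cells (FK-12 medium, 15% horse serum, 2.5% FBS, 37°C, 5% CO2) received full-length Nurr1 (2 μg) without RXRα, plus 3xNBRE- or 3xNurRE-luciferase reporter (6 μg), for 18 h. Cells were replated at 10,000/well for 4 h, then treated with ligand or vehicle in quadruplicate for 18 h. Luciferase luminescence was normalized to vehicle-treated cells. Results are mean ± s.e.m. (n=4) from 2 independent experiments, with one-way ANOVA against vehicle.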

[6] = target: Nuclear receptor subfamily 4 group A member 2 (Homo sapiens) (UniProt P43354); assay: Modulation of full length human Nurr1 expressed in SKNBE(2) cells co-transfected with RXRalpha and luciferase reporter plasmid harboring NurRE response element assessed as decrease in luciferase activity at 12.5 to 50 uM incubated for 18 hrs by luciferase reporter gene assay; settings: SKNBE2, filed as modulator, dose 12.5-50 µM; procedure, shortened: as §2
[7] = target: Nuclear receptor subfamily 4 group A member 2 (Homo sapiens) (UniProt P43354); assay: Modulation of full length human Nurr1 expressed in SKNBE(2) cells co-transfected with RXRalpha and luciferase reporter plasmid harboring NBRE response element assessed as decrease in luciferase activity at 12.5 to 50 uM incubated for 18 hrs by luciferase reporter gene assay; settings: SKNBE2, filed as modulator, dose 12.5-50 µM; procedure, shortened: as §2
SK-N-BE(2) = assay: Cytotoxicity in human SKNBE2 cells assessed as reduction in cell viability at 12.5 to 50 uM incubated for 18 hrs by Cell Titer-Glo assay; settings: dose 12.5-50 µM; procedure, shortened: as §1
[8] = target: Nuclear receptor subfamily 4 group A member 2 (Homo sapiens) (UniProt P43354); assay: Modulation of full length human Nurr1 expressed in PC12 cells co-transfected with luciferase reporter plasmid harboring NurRE response element at 12.5 to 50 uM incubated for 18 hrs by luciferase reporter gene assay; settings: PC-12, dose 12.5-50 µM; procedure, shortened: as §5
PC-12 [9] = assay: Modulation of Gal4-fused VP16 expressed in PC12 cells co-transfected with UAS repoter gene assessed as decrease in luciferase activity at 12.5 to 50 uM incubated for 18 hrs by luciferase reporter gene assay; settings: Human alphaherpesvirus 2, filed as modulator, dose 12.5-50 µM; procedure, shortened: as §3
[10] = target: Nuclear receptor subfamily 4 group A member 2 (Homo sapiens) (UniProt P43354); assay: Modulation of full length human Nurr1 expressed in SKNBE(2) cells co-transfected with luciferase reporter plasmid harboring NBRE response element assessed as decrease in luciferase activity at 12.5 to 50 uM incubated for 18 hrs by luciferase reporter gene assay; settings: SKNBE2, filed as modulator, dose 12.5-50 µM
Procedure, shortened: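 Transfection of SK-N-BE(2)-C cells (1:1 EMEM/F12, 10% FBS, 37°C, 5% CO2) used full-length Nurr1 alone (2 μg, no RXRα) with 3xNBRE- or 3xNurRE-luciferase reporter (6 μg) for 18 h. Cells were replated at 10,000/well for 4 h, then exposed to ligand or vehicle in quadruplicate for 18 h. Luminescence was expressed as fold over vehicle, as mean ± s.e.m. (n=4) from 2 independent experiments, one-way ANOVA against vehicle.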

[11] = target: Nuclear receptor subfamily 4 group A member 2 (Homo sapiens) (UniProt P43354); assay: Modulation of full length human Nurr1 expressed in HEK293T cells co-transfected with RXRalpha and luciferase reporter plasmid harboring NurRE response element assessed as decrease in luciferase activity at 12.5 to 50 uM incubated for 18 hrs by luciferase reporter gene assay; settings: filed as modulator, dose 12.5-50 µM; procedure, shortened: as §4
[12] = target: Nuclear receptor subfamily 4 group A member 2 (Homo sapiens) (UniProt P43354); assay: Modulation of full length human Nurr1 expressed in HEK293T cells co-transfected with RXRalpha and luciferase reporter plasmid harboring NBRE response element assessed as increase in luciferase activity at 12.5 to 50 uM incubated for 18 hrs by luciferase reporter gene assay; settings: filed as modulator, dose 12.5-50 µM; procedure, shortened: as §4
SKNBE2 = assay: Modulation of Gal4-fused VP16 expressed in SKNBE(2) cells co-transfected with UAS repoter gene assessed as decrease in luciferase activity at 12.5 to 50 uM incubated for 18 hrs by luciferase reporter gene assay; settings: Human alphaherpesvirus 2, filed as modulator, dose 12.5-50 µM; procedure, shortened: as §3
[13] = target: Nuclear receptor subfamily 4 group A member 2 (Homo sapiens) (UniProt P43354); assay: Modulation of full length human Nurr1 expressed in HEK293T cells co-transfected with luciferase reporter plasmid harboring NurRE response element assessed as decrease in luciferase activity at 12.5 to 50 uM incubated for 18 hrs by luciferase reporter gene assay; settings: filed as modulator, dose 12.5-50 µM; procedure, shortened: as §4
[14] = target: Nuclear receptor subfamily 4 group A member 2 (Homo sapiens) (UniProt P43354); assay: Modulation of full length human Nurr1 expressed in HEK293T cells co-transfected with RXRalpha and luciferase reporter plasmid harboring NBRE response element assessed as decrease in luciferase activity at 12.5 to 50 uM incubated for 18 hrs by luciferase reporter gene assay; settings: filed as modulator, dose 12.5-50 µM; procedure, shortened: as §4
PC-12 [15] = assay: Cytotoxicity in rat PC-12 cells assessed as reduction in cell viability at 12.5 to 50 uM incubated for 18 hrs by Cell Titer-Glo assay; settings: pc-12, 18 h, dose 12.5-50 µM; procedure, shortened: as §1

In the case of `Clc1ccc(C(c2c[nH]c3ccccc23)c2c[nH]c3ccccc23)cc1`, the Activity [1] is reported as “Active”, the Activity (HEK-293T) is reported as “Toxic” and the Activity [2] is reported as “Active”. The Activity (HEK293T) was “Active”, the Activity [3] was “Active” and the Activity [4] was “inactive”. For the same molecule, the Activity [5] was “inactive”, the Activity [6] was “Active” and the Activity [7] was “Active”. The Activity (SK-N-BE(2)) was “Toxic”, the Activity [8] was “inactive” and the Activity (PC-12 [9]) was “Active”. For the same molecule, the Activity [10] was “Active”, the Activity [11] was “Active” and the Activity [12] was “Active”. The Activity (SKNBE2) was “Active”, the Activity [13] was “Active” and the Activity [14] was “Active”. The Activity (PC-12 [15]) was “Toxic”.

Reference: ChEMBL document CHEMBL5030505, “Assessment of NR4A Ligands That Directly Bind and Modulate the Orphan Nuclear Receptor Nurr1” (J Med Chem, 2020)
